Results reported in ChEMBL document CHEMBL4382240, “Discovery of novel 2,5-dihydroxyterephthalamide derivatives as multifunctional agents for the treatment of Alzheimer's disease” (Bioorg Med Chem, 2018).
pIC50: −log10 of the molar value. Active and inactive are the calls of the source. No cut-off for these calls is given here.

Key:
[1] = Cytotoxicity against […] cells assessed as decrease in cell viability up to 10 uM measured after 24 hrs by MTT assay; format: cell-based
How it was run: (§1)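 BV-2 cells grown 24 h, then treated with compound (0.5, 2.5, 10.0 µM) for 30 min, with or without LPS (1.0 µg/mL), for a further 24 h. MTT (5 mg/mL) added for 4 h, formazan dissolved in DMSO, A490 read. Viability given as percent of untreated cells. Triplicate wells; three independent experiments.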

[2] = target: Butyrylcholinesterase (Rattus norvegicus, UniProt Q9JKC1); experiment: Inhibition of rat serum BuChE using butyrylthiocholine iodide as substrate after 15 mins by Ellman's method; format: ADME
Sequence of Butyrylcholinesterase (Q9JKC1 whole entry): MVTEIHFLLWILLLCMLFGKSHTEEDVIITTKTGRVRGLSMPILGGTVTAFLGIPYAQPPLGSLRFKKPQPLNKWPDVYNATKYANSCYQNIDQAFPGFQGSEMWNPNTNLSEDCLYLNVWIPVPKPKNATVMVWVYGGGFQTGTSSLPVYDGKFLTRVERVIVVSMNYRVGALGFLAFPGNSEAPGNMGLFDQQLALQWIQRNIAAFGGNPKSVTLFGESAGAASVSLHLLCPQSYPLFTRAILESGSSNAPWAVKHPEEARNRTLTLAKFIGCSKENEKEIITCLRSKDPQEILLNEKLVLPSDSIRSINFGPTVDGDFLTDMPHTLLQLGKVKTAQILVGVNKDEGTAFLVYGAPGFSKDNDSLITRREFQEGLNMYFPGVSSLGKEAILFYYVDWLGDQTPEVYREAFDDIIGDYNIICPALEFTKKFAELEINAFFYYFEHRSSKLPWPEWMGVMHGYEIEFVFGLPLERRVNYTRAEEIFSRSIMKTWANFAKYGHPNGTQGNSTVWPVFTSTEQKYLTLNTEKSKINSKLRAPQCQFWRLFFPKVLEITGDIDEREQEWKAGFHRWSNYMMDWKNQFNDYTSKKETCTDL

[3] = Antioxidant activity assessed as trolox equivalent of APPH-induced radical scavenging activity at 5 uM preincubated for 15 mins followed by AAPH addition measured every minute for 90 mins by ORAC fluorescein assay; format: functional
How it was run: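 ORAC-FL in 75 mM phosphate buffer, pH 7.4. Fluorescein (150 nM final) and sample (tested at 1–10 µM) incubated 15 min at 37 °C. AAPH (12 mM final) then added, and fluorescence (ex 485/em 535 nm) read every minute for 90 min. Trolox standard 1–8 µM; result expressed as µM Trolox equivalent per µM compound. Duplicate wells; three independent experiments.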

[4] = Metal chelating activity assessed as compound-Al3+ complex formation at 37.5 uM after 30 mins by UV spectrometry method
How it was run: (§2)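 Compound and metal salt (CuCl2, ZnCl2, FeSO4 or AlCl3), each 37.5 µM final in methanol, incubated 30 min at room temperature. UV-vis spectra recorded from 200 to 600 nm and compared with the compound alone.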

[5] = Effective permeability of the compound in PBS/EtOH at 100 ug/ml after 18 hrs by PAMPA; format: ADME; settings: read-out: Peff
[6] = species on record: Homo sapiens; experiment: Anti-inflammatory activity in […] cells assessed as inhibition of LPS-stimulated TNFalpha release preincubated for 30 mins followed by LPS stimulation and measured after 24 hrs by ELISA; format: functional, cell-based
How it was run: (§3)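 Confluent BV-2 cells in DMEM preincubated 30 min with compound, tested over 0.5–10 µM, then stimulated with LPS (1.0 µg/mL) for 24 h. Released TNF-α measured by ELISA following kit instructions. Triplicate wells; mean ± SD of three independent experiments.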

[7] = Metal chelating activity assessed as compound-Fe2+ complex formation at 37.5 uM after 30 mins by UV spectrometry method; how it was run: as §2
[8] = Effect on TNFalpha release in […] cells up to 10 uM after 24 hrs by ELISA; format: ADME, cell-based
How it was run: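 BV-2 cells exposed to compound up to 10 µM with no added LPS. TNF-α in the medium measured by ELISA. Mean ± SD of three independent experiments.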

[9] = Anti-inflammatory activity in […] cells assessed as inhibition of LPS-stimulated TNFalpha release at 10 uM preincubated for 30 mins followed by LPS stimulation and measured after 24 hrs by ELISA relative to control; format: functional; settings: BV-2; how it was run: as §3
[10] = Effect on NO release in […] cells up to 10 uM after 24 hrs by Griess reagent based assay; format: ADME, cell-based
How it was run: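 BV-2 cells in DMEM treated with compound alone, without LPS, up to 10 µM. Nitrite in culture supernatant measured by Griess reagent (A540) against a NaNO2 standard curve. Mean ± SD of three independent experiments.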

[11] = Cytotoxicity against […] cells assessed as decrease in cell viability up to 10 uM preincubated for 30 mins followed by LPS stimulation and measured after 24 hrs by MTT assay; format: cell-based; how it was run: as §1
[12] = Anti-inflammatory activity in […] cells assessed as inhibition of LPS-stimulated TNFalpha release at 2.5 uM preincubated for 30 mins followed by LPS stimulation and measured after 24 hrs by ELISA relative to control; format: functional; settings: BV-2; how it was run: as §3

For `CCN(CCCCNC(=O)c1cc(O)c(C(=O)NCCCCN(CC)Cc2ccccc2OC)cc1O)Cc1ccccc1OC`, the Activity [1] was “Non-Toxic”, the pIC50 [2] was < 4.00 and the Activity [3] was 0.97 equiv. The Activity [4] was “Active”, the Papp at 18 h, 100 ug/ml [5] was 4.45 ×10⁻⁶ cm/s and the inhibition [6] was “Dose-dependent effect”. The Activity [7] was “Active”, the Activity [8] was “Non-Toxic” and the inhibition at 10 µM [9] was 55.3%. For the same compound, the Activity [10] was “Non-Toxic”, the Activity [11] was “Non-Toxic” and the inhibition at 2.5 µM [12] was 37.1%.
